Experiments:
[1] = Half life period was evaluated in rat; details: in vivo
[2] = target: Endothelin receptor (Rattus norvegicus) (UniProt P26684+P21451); assay: Selectivity for endothelin A receptor over endothelin receptor B; assay type: protein assay
[3] = target: T1, Endothelin-1 receptor (Homo sapiens, UniProt P25101); assay: Displacement of [125I]ET-1 from Endothelin A receptor
T1 sequence (P25101 whole entry): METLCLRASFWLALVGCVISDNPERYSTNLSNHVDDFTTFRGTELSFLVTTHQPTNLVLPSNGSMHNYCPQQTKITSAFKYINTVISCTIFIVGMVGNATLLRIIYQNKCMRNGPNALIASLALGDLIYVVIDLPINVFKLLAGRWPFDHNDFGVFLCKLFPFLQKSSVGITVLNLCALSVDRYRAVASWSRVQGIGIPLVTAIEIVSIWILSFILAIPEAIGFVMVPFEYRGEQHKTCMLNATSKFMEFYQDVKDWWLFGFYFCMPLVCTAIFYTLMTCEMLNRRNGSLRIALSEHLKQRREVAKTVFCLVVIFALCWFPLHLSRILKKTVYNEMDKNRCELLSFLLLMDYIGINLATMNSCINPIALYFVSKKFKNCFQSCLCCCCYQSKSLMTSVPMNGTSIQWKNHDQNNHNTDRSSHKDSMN

[4] = Compound was evaluated for oral bioavailability in human; assay type: ADME, organism-based; details: in vivo, read-out: Activity
[5] = Half life period was evaluated in dog; 4-4.8; assay type: ADME, organism-based, Canis lupus familiaris; details: in vivo
[6] = (§1) Compound was evaluated for area under the curve expressed as (h*ug/ml); assay type: ADME; details: human
Summary of the method: (§2)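 Rats given 50 mg/kg orally. Plasma was separated at once by centrifugation and stored at -80 °C. Proteins were precipitated with acetonitrile and drug measured by HPLC to give Cmax, AUC and t1/2.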

[7] = Compound was evaluated for oral bioavailability in dog; 90-100; assay type: ADME, organism-based, Canis lupus familiaris; details: in vivo, read-out: Activity
[8] = Half life period was evaluated in rat; 5.9-7.5; assay type: ADME, organism-based; details: in vivo; summary of the method: as §2
[9] = target: T2, Endothelin receptor type B (Homo sapiens, UniProt P24530); assay: Inhibitory concentration towards endothelin B receptor in human; assay type: functional
T2 sequence (P24530 whole entry): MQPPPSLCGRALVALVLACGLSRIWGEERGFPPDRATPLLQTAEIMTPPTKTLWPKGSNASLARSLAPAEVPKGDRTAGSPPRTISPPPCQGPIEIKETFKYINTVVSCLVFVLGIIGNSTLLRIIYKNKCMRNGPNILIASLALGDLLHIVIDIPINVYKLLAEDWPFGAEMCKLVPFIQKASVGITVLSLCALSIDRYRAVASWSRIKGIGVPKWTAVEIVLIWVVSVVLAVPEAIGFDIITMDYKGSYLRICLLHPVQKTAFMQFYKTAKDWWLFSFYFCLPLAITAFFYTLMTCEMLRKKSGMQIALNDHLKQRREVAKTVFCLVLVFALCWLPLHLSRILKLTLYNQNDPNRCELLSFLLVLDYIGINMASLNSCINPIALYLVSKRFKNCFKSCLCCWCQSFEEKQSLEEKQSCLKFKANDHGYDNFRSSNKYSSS

[10] = target: T3, Endothelin-1 receptor (Rattus norvegicus, UniProt P26684); assay: Binding affinity towards Endothelin A receptor
T3 sequence (P26684 whole entry): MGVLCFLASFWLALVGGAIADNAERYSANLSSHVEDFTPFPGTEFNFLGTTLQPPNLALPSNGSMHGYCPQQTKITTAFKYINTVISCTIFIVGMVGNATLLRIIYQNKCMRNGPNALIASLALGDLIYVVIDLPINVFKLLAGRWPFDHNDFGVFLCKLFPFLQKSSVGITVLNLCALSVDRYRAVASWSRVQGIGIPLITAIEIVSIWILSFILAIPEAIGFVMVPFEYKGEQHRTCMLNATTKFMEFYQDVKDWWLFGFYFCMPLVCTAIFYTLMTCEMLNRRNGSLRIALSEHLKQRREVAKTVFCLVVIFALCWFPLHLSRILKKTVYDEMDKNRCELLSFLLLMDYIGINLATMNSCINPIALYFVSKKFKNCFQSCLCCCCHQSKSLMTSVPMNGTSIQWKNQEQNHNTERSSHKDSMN

[11] = test system: Rattus norvegicus; assay: Compound was evaluated for oral dose to effect 50% inhibition of mean pulmonary arterial pressure; assay type: functional, Artery
Summary of the method: (§3)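 Acute hypoxia-induced pulmonary hypertension model in rats. Compound given orally; the oral dose giving 50% inhibition of the increase in mean pulmonary arterial pressure is reported.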

[12] = Half life period was evaluated in human; assay type: ADME
[13] = target: Endothelin-1 receptor (Homo sapiens) (UniProt P25101); assay: Selectivity towards endothelin A receptor in human.
[14] = Compound was evaluated for oral bioavailability in rats; details: rat, in vivo
[15] = Half life period was determined; 6-7; assay type: ADME; details: human
[16] = Cmax in rat plasma after oral dose (50 mg/Kg); assay type: ADME, organism-based; parameters: dose 50 mg/Kg, route oral; summary of the method: as §2
[17] = Half life period was determined; assay type: ADME, organism-based; details: rat, in vivo; summary of the method: as §2
[18] = as §1; assay type: ADME, organism-based; parameters: concentration or dose not given beside the values; details: rat, in vivo; summary of the method: as §2
[19] = test system: Rattus norvegicus; assay: Compound was evaluated for oral dose to effect 50% inhibition of mean pulmonary arterial pressure (MPAP); assay type: functional, Artery; summary of the method: as §3

Sequence of Endothelin receptor (Rattus norvegicus) (P21451 whole entry, looked up, one chain of several): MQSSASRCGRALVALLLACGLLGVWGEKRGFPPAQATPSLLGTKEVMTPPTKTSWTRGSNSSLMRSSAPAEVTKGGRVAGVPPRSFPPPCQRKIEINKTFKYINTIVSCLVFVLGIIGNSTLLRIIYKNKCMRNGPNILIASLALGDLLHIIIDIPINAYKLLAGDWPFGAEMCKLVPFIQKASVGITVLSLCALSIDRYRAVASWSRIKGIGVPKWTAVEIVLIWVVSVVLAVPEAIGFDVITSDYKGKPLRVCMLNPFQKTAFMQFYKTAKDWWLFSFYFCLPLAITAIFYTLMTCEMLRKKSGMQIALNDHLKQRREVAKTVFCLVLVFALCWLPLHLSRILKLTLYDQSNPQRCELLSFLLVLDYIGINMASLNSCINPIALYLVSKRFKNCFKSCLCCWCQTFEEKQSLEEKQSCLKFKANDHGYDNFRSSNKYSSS

| SMILES | half-life [1] [min] | Selectivity [2] | IC50 [3] [nM] | bioavailability [4] [%] | half-life [5] [h] | AUC [6] [µg·h/mL] | bioavailability [7] [%] | half-life [8] [h] | IC50 [9] [nM] | Ki [10] [nM] | Activity [11] [mg/kg] | half-life [12] [h] | Selectivity [13] | bioavailability [14] [%] | half-life [15] [h] | Cmax [16] [µg/mL] | half-life [17] [h] | AUC [18] [µg·h/mL] | Activity [19] [mg/kg] |
| --- | --- | --- | --- | --- | --- | --- | --- | --- | --- | --- | --- | --- | --- | --- | --- | --- | --- | --- | --- |
| COc1ccccc1Oc1c(NS(=O)(=O)c2ccc(C(C)C)cn2)nc(-c2ccnc(-c3nnn[nH]3)c2)nc1OCCO [TEZOSENTAN] | 7.8 | 56 | 23 |  |  |  |  |  |  |  |  |  |  |  |  |  |  |  |  |
| Cc1cc2c(cc1CC(=O)c1sccc1S(=O)(=O)Nc1onc(C)c1Cl)OCO2 [SITAXENTAN] |  | 7000 |  | ~80 | 4.8 | 33 | 100 | 7.5 | 9800 | 0.43 | 2.5 | 6.46 | 6500 |  |  |  |  |  |  |
| CC(=O)c1cc(C)cc(C)c1NC(=O)c1sccc1S(=O)(=O)Nc1onc(C)c1C |  |  | 0.08 | > 80 |  |  |  |  |  |  |  |  | 441000 | ~100 | 7 | 180 | 5.3 | 1310 | < 1 |
